Experimental data from PubChem BioAssay.
Unmarked numbers belong to inactive results. Records with an inconclusive call do not appear. The source made the active and inactive calls.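 The calls were made as follows, unless noted: active = growth inhibition above 25% in both replicates, a cutoff set 3 SD above the mean; inconclusive = above 25% in only one replicate; inactive = the rest.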

Tests used:
[1] = S. cerevisiae growth inhibition in permissive medium (OD615), pilot counter-assay for S. cerevisiae lifespan shortening project, permissive growth control (AID 705); details: OD615, 24 h, at 10 µM, hits give high values
How it was run: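 Test system: Saccharomyces cerevisiae strain carrying genetically modified DeaD replicative-lifespan system; buffer or medium: SC raffinose/galactose permissive medium; dosing: one dose 10 µM, DMSO 0.25% final; times: 24 h exposure, 30 °C; measured by: OD at 615 nm; read-out basis: growth inhibition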

[2] = S. cerevisiae growth inhibition in restrictive medium, OD615, pilot screen, restrictive growth control, yeast lifespan reduction project (AID 706;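 active = growth inhibition above a set limit, 3 SD over mean compound inhibition, in both replicates, cut at about 43% in these data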;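 also: modified DeaD lifespan yeast strain shifted to restrictive glucose medium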); details: OD615, 48 h, at 10 µM, hits give high values
How it was run: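 material = engineered S. cerevisiae DeaD strain | buffer or medium = glucose-based CSMM-D restrictive medium | dosing = one concentration, 10 µM final, 0.25% DMSO | schedule = 4 h pre-growth plus 48 h compound exposure, 30 °C | detection = OD615 absorbance reading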

[3] = doxorubicin toxicity protection in MRP-1 cells – H69AR cells, CellTiter-Glo, duplicate, MRP-1 activator project, pilot screen (AID 807;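 active = viability increase at or above a cutoff of the median across tested compounds plus 3 SD, cut at about 8.5% in these data, passing the limit was not always enough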;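 also: compound pretreatment 18-22 h then 72 h combined with doxorubicin; 0% = doxorubicin alone and 100% = vehicle without doxorubicin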); details: H69AR viability with doxorubicin, CellTiter-Glo luminescence; at 10 µM; hits give high values
[4] = viability of HCT116 without oncogenic beta-catenin – human colon tumor cells, pilot screen (AID 823;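 active = cell viability at or below a set limit in both duplicate runs, the limit being the all-compound median minus 4 SD, cut at about 23% in these data, passing the limit was not always enough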;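 also: 0% = wells killed by 20 µM Hyamine and 100% = untreated DMSO cell wells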); details: HCT116 beta-catenin knockout viability, CellTiter-Glo, 60 h; at 10 µM; hits give low values
[5] = viability of PTEN-null HCT116 cells – cell-based, HCT116 clonal line, CellTiter-Glo, pilot screen (AID 824;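 active = viability at or below 27.92% in each of two runs, the all-compound median minus 4 SD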;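 also: 0% = 20 µM Hyamine control and 100% = vehicle cell control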); details: HCT116 PTEN-deleted viability, 60 h, at 10 µM, hits give low values
[6] = RAM pathway blockade in budding yeast – dse1pr::URA3 reporter, 5-FOA selection, pilot screen (AID 869;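 active = inhibition over a set limit, the all-compound mean plus 3 SD, in both replicate runs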;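 also: 0% = DMSO wells with no growth and 100% = 10 µM 1-NA-PP1 with full growth; RAM network block rescues cells from 5-FOA so hits raise OD615 growth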); details: S. cerevisiae dse1pr::URA3 5-FOA growth, OD615, 2 d; at 10 µM; hits give high values; strain carries analog-sensitive mutant Cbk1 kinase
[7] = RAM signaling pathway blockade in yeast – S. cerevisiae, Pdr1DBD-CYC8 efflux-inhibited sensitized strain, primary screen (AID 1298;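 active = RAM network inhibition above 8.4% in each of two replicates, 3 SD over the compound average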;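 also: 0% = DMSO untreated cells without growth and 100% = 10 µM 1-NA-PP1 full growth; higher means more yeast growth rescued from 5-FOA killing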); details: S. cerevisiae cbk1-as DSE1-URA3 strain, 5-FOA growth OD615, 2 d; at 50 µM; hits give high values

Row | SMILES | growth inhibition [1] | growth inhibition [2] | viability increase [3] | viability [4] | viability [5] | inhibition [6] | RAM network inhibition [7]
1 | O=C(CSc1ncccn1)NCCc1ccccc1 | -4.5% | 2.61% | -1.26% | 96% | 97.2% | 2.3% | 2.5%
2 | N#Cc1ccc(NC(=O)Nc2ccc(Cl)cc2)cc1 | 3.13% | -4.69% | -7.91% | 6.71% (active) | 7.35% (active) | 1.34% | 1.44%
3 | Cc1ccc(-n2c(=O)[nH]cc(C(=O)Nc3ccc4c(c3)OCO4)c2=O)cc1C | -15.8% | -15% | 0.27% | 107% | 94.8% | 1.78% | 3.26%
4 | CC(=O)C1=C(O)C(=O)N(CC(=O)O)C1c1ccccc1Cl (stereo not given) | 0.915% | 9.59% | -0.3% | 104% | 104% | 2.28% | 2.43%
5 | Cc1ccccc1-n1c(SC/C(O)=C(\C#N)c2nc3ccccc3[nH]2)nnc1-c1ccncc1 | 2.37% | 19.1% | -3.4% | 93.5% | 81.7% | 2.92% | 2.28%
6 | CC1=C(C(N)=O)C(c2ccccc2)n2nc(-c3cccs3)nc2N1 (stereo not given) | -9.84% | 2.11% | -3.8% | 101% | 93.8% | 2.46% | 3.65%
7 | CC1(C)CC(N2CCN(c3ccccc3)CC2)=CC(=[N+]2CCCC2)C1 | -2.24% | -20.8% | -3.22% | 18.1% (active) | 18.4% (active) | 1.37% | 0.52%
8 | Cn1c(=O)c2c(SCc3cccnc3)nc(CC(C)(C)C)nc2n(C)c1=O | 0.2% | -12% | -6.27% | 87.2% | 80.9% | 0.1% | 3.24%
9 | Cn1c(CCNC(=O)c2ccc(F)cc2)nc2ccccc21 | 0.71% | -11% | 2.04% | 105% | 99.7% | 1.2% | 4.26%
10 | Cc1ccc(NC(=O)CSc2nnc(Cc3cccn3C)n2-c2ccc(F)cc2)c(C)c1 | 4.68% | 8.61% | -3.99% | 93.2% | 81.2% | 2.25% | 2.03%
11 | COc1ccc(N(CC(=O)NCc2cccs2)S(=O)(=O)c2c(C)nn(C)c2C)cc1 | -2.88% | -15.2% | -3.49% | 88.6% | 86.9% | 0.535% | -0.27%
12 | O=C(CN1C(=O)c2ccccc2S1(=O)=O)NC1CC2CCC1C2 (stereo not given) | 0.325% | -9.88% | -1.68% | 98.6% | 89.9% | 1.11% | -0.63%
13 | CCOC(=O)N1CCN(C(=O)CSc2nnc(-c3ccc(C)c(C)c3)o2)CC1 | -1.67% | 1.73% | -2.44% | 111% | 97.4% | 2.31% | 4.67%
14 | COC(=O)c1cn(NC(=O)c2ccc3c(c2)OCO3)c(=O)c2ccccc12 | -4.02% | -1.45% | -2.75% | 96.3% | 97.3% | 1.44% | 6.69%
15 | COCCNC(=O)CN1C(=O)COc2ccc(Cl)cc21 | -4.28% | 6.35% | -1.25% | 111% | 97.9% | 1.12% | 5.23%
16 | O=C(CSc1nc2c(c(=O)n1-c1ccc(Br)cc1)SCC2)NCC1CCCO1 (stereo not given) | -11.1% | -8.53% | -1.02% | 97.9% | 101% | 1.69% | 2.63%
17 | CCOC(=O)c1sc(NC(=O)c2cc(S(=O)(=O)N3CCOCC3)ccc2C)nc1C | -4.69% | -10.3% | -2.11% | 92.3% | 86.6% | 0.57% | 6.77%
18 | CC(C)c1ccc(NC(=O)c2cnn(-c3ccccc3)c2NC(=O)c2ccco2)cc1 | -2.46% | 0.43% | -4.1% | 89.7% | 85.6% | 1.9% | 5.45%

Row | SMILES | growth inhibition [1] | growth inhibition [2] | viability increase [3] | viability [4] | viability [5] | inhibition [6] | RAM network inhibition [7]
19 | CCOC(=O)c1cc(NC(=O)NCc2ccco2)c(C)nc1C | -7.98% | -25.8% | -3.46% | 105% | 99.3% | 1.57% | 4.38%
20 | c1ccc(CNc2ncnc3c2ncn3C2CCCCO2)cc1 (stereo not given) | -5.22% | -8.96% | -1.76% | 101% | 98% | 1.25% | 5.84%
21 | Cc1oc(-c2ccc(Cl)cc2)nc1CN1CCCC(C(=O)NCCCN2CCCC2=O)C1 (stereo not given) | -14.7% | -21.4% | -0.61% | 63.8% | 78.7% | 1.73% | 0.96%
22 | c1ccc2[nH]c(-c3ccnc4ccccc34)nc2c1 | 0.915% | -4.32% | -4.45% | 102% | 95.9% | 0.605% | 2.99%
23 | O=C(NC1CCS(=O)(=O)C1)C1CCCCN1S(=O)(=O)c1ccc(Cl)cc1 (stereo not given) | -5.22% | -3.24% | -1.52% | 95% | 90.8% | 1.53% | 2.19%
24 | CC1CC(C)(C)Nc2ccc(OC(=O)c3ccco3)cc21 (stereo not given) | 7.66% | 5.69% | -7.85% | 1.57% (active) | 1.59% (active) | 0.51% | 3.36%
25 | CCN(CC)S(=O)(=O)c1cc(C(=O)Nc2ccc(Cl)cn2)ccc1C | -5.56% | -11.5% | 2.78% | 52.9% | 74.2% | 1.1% | -0.26%
26 | O=S(=O)(c1ccc(-c2cn3ccccc3n2)cc1)N1CCOCC1 | 1.49% | -12.4% | -3.55% | 86.7% | 97.3% | 1.14% | 3.9%
27 | O=C(Nc1ccccc1C(=O)NCc1ccco1)NC1CCCCC1 | -5.4% | 6.01% | -3.58% | 93.1% | 92.8% | 0.79% | 0.59%
28 | Cn1c(=O)c2c(SCc3cccnc3)nc(C3CC3)nc2n(C)c1=O | 1.77% | -1.23% | 0.27% | 94.5% | 83.4% | -0.18% | -1.65%
29 | O=C(Nc1ccc(N2CCCC2)c(Cl)c1)c1ccco1 | -2.11% | 8.76% | 0.68% | 91.5% | 89.1% | 1.51% | 0.62%
30 | Cc1cccc(C2Nc3ccccc3C(=O)N2c2ccccc2)n1 (stereo not given) | -13.9% | -8.88% | -2.08% | 94.1% | 101% | 2.28% | 2.46%
31 | COc1ccc(N2Cc3cccc(C(=O)NC(C)CCc4ccco4)c3C2=O)cc1 (stereo not given) | -3.44% | -3.73% | 3.67% | 95.3% | 95.3% | 1.92% | 7.29%
32 | CCC(C)NC(=O)C(Cc1ccccc1)n1cccc1 (stereo not given) | -9.66% | -6.93% | 0.42% | 101% | 88.4% | -0.195% | 3%
33 | COc1ccc(C(C)(C)C)cc1NC(=O)COC(=O)c1cnc(C)cn1 | -4.5% | -5.05% | -2.09% | 97.3% | 94.3% | 0.395% | 4.9%
34 | O=C(O)c1cc(S(=O)(=O)Nc2ccc3c(c2)OCCO3)c(Cl)cc1Cl | -5.69% | 3.62% | -1.04% | 95.1% | 88.4% | 2.01% | -0.21%
35 | CCCCCCC1C(C#N)=C(N)OC2=C1C(=O)CCC2 (stereo not given) | -12% | -14.4% | -2.64% | 101% | 92% | 3.6% | 4.66%
